Screens from PubChem.
Shown are actives, neighbours in structure and some others; about 3% of the full set was active somewhere.
T cruzi repl – T. cruzi replication inhibition; 1.4% of 300,000 active; inhibition, % (test concentration not listed); T. cruzi beta-gal in NIH3T3, luminescence, 90 h; AID 1885;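 active = mean inhibition across valid replicates above about 55%, limit read from the data; inconclusive = mean below that limit but half or more replicates reach it; inactive = mean below it, under half of replicates reach it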;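 also: signal also drops with host cell toxicity which is not excluded here; 0% = plate median of DMSO wells and 100% = zero luminescence signal; higher percent means less beta-gal luminescence so fewer parasites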
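Test system: β-gal T. cruzi (Tulahuen C4) inside NIH/3T3 cells / Quantity: 5,000 cells/well / Measured by: luminescence from GalScreen with 0.05% NP40, read after 60 min / Medium: DMEM plus 2% FBS / Measure: parasite load inhibition, % / Reagent: Tulahuen C4 trypomastigotes, 5000/well / Schedule: co-culture of at least 90 h after 3 h attachment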
PfHsp90 yeast 2 – growth inhibition of yeast expressing Plasmodium Hsp90; inhibition, % at 9.4 µM; AID 504621; 0.32% of 310,000 active; S. cerevisiae expressing PfHsp90, BacTiter-Glo ATP, 48 h; yeast lacking PDR1 and PDR3 efflux regulators;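 active = every replicate shows inhibition above about 80%, whatever the replicate mean, limit read from the data; inconclusive = mean inhibition reaches the set limit but some replicate falls short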;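 also: 0% = DMSO neutral controls and 100% = 20 µM radicicol positive controls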
HSF1 activator – increases HSF-1 driven luciferase reporter signal; AID 504408; 1.7% of 300,000 active; NIH3T3-HGL HSF-1 luciferase reporter, MG132, 8 h; 100% = twice DMSO control signal; activation, % at 9 µM;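 active = mean replicate activation of at least 50% with a set share of replicates each reaching 50%; inconclusive = only one of those two conditions met; inactive = mean below 50% and too few replicates reaching it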;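 also: 0% = median of the neutral control wells and 100% = twice that signal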
CaV13 FRET inh – Primary screen for inhibitors of IQ motif and Ca2+-dependent inactivation inhibitor domain binding in CACNA1D, Förster resonance energy transfer in living cells, … | inhibition, % at 12.3 µM | HEK cells, CFP/YFP FRET ICDI-IQ, plate reader, 10 min; percent FRET-ratio fall versus neutral wells | 0.098% of 340,000 active;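 active = mean replicate inhibition of at least 30% and at least 1% of replicates passing that level; inconclusive = only one of the two criteria is met; inactive = neither criterion is met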;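 also: 0% = median of the neutral control wells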
PvdQ inh – P. aeruginosa PvdQ acylase inhibition; purified PvdQ acylase, fluorescence plate reader; AID 488965; 0.063% of 340,000 active; inhibition, % at 10 µM; in the data active = inhibition above about 30%, passing the limit was not always enough; inconclusive = no clear call, values can overlap the other calls;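 also: 0% = vehicle neutral wells and 100% = reference inhibitor wells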
N-glyco inh – N-linked glycosylation inhibition; reporter increase, % at 12.5 µM; D54 ERlucT glycosylation luciferase reporter, 24 h; percent of 100 nM tunicamycin response; 0.23% of 360,000 active;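 active = mean luciferase reporter signal, scaled so untreated is 0 and the glycosylation-blocking control 100, at or above a set limit in every replicate; inconclusive = mean reaches the limit but not every replicate does; inactive = mean below the limit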;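 also: luciferase carries N-glycosylation sites so blocking glycosylation raises the light; 0% = median of neutral control wells and 100% = median of 100 nM tunicamycin wells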
* hit, by the source's call.

Results for COC(=O)[C@]12C[C@H](CC(=O)N3CCN(C(=O)c4ccco4)CC3)C(=O)N(Cc3ccc4c(c3)OCO4)C1=C[C@H](COCc1ccccc1)O[C@@H]2C ?
CaV13 FRET inh: -7.5

How did CC(/C=N/NC(=O)c1ccco1)=C\c1ccccc1 do in these assays?
T cruzi repl: -3.9; PfHsp90 yeast 2: 34.3; HSF1 activator: 55.1*; CaV13 FRET inh: -4.9; PvdQ inh: -8.4; N-glyco inh: -12.3

How did COc1ccc(CN2CCCCCC2)cc1OC do in these assays?
T cruzi repl: 15.2; HSF1 activator: -21.9; CaV13 FRET inh: -4.9; N-glyco inh: 4.2

How did O=S(=O)(/N=C(/Nc1cccc2ccccc12)c1ccccc1)c1ccccc1 do in these assays?
T cruzi repl: 18.0; PfHsp90 yeast 2: 17.9; HSF1 activator: 41.2; CaV13 FRET inh: -4.4; PvdQ inh: -6.8; N-glyco inh: -6.4

What do the screens show for `O=C(N[C@H](C(=O)N1CCC[C@H]1C(=O)NC1CCCC1)c1ccccc1)c1ccc(Cl)cc1Cl`?
CaV13 FRET inh: -3.2

Results for Cn1cc(Br)c(C(=O)Nc2sc3c(c2C#N)CCC3)n1 ?
T cruzi repl: 26.8; HSF1 activator: -5.4; CaV13 FRET inh: -4.3; N-glyco inh: 2.6

What do the screens show for `COc1ccc(-c2nn(-c3ccccc3)cc2C(=O)N/N=C/c2ccc([N+](=O)[O-])o2)cc1`?
T cruzi repl: 90.2*; PfHsp90 yeast 2: -13.1; HSF1 activator: -24.8; CaV13 FRET inh: 7.0; PvdQ inh: -8.5; N-glyco inh: -6.6

What do the screens show for `CN1CCN(CCOc2ccc(-c3ccccc3)cc2)CC1`?
T cruzi repl: 43.5; PfHsp90 yeast 2: 0.9; HSF1 activator: 22.5; CaV13 FRET inh: -5.5; PvdQ inh: -11.5; N-glyco inh: -1.1

Results for Cc1nn(Cc2ccc(Cl)c(Cl)c2)c(C)c1NC(=O)c1cn(-c2ccccc2)nc1-c1ccccc1 ?
T cruzi repl: 60.7*; PfHsp90 yeast 2: -11.0; HSF1 activator: 11.7; CaV13 FRET inh: -4.6; PvdQ inh: 4.2; N-glyco inh: -4.4

What do the screens show for `COc1ccc(Nc2nc(N3CCCCC3)c3ccccc3n2)cc1`?
T cruzi repl: 49.6; PfHsp90 yeast 2: -1.5; HSF1 activator: -22.9; PvdQ inh: -6.1; N-glyco inh: -3.9

Results for COc1cccc(CC2(CO)CCCN(Cc3sc(N4CCCC4)nc3Cl)C2)c1 (centres undefined) ?
T cruzi repl: 55.1*; PfHsp90 yeast 2: 18.9; HSF1 activator: -14.3; CaV13 FRET inh: 1.9; PvdQ inh: -14.1; N-glyco inh: -3.5

Results for O=C(Nc1ccc2nc3ccccc3nc2c1)c1ccccc1 ?
T cruzi repl: -5.3; PfHsp90 yeast 2: 42.5; HSF1 activator: 81.4*; CaV13 FRET inh: -55.5; PvdQ inh: -11.7; N-glyco inh: -2.2

Results for N=c1c(C(=O)NCc2ccccc2)cc2c(=O)n3ccccc3nc2n1CCCN1CCOCC1 ?
PfHsp90 yeast 2: 10.7; PvdQ inh: -11.7; N-glyco inh: 0.3

What do the screens show for `O=C(CN1C(=O)S/C(=C\C=C\c2ccccc2)C1=O)Nc1cccc(O)c1`?
T cruzi repl: -18.5; PfHsp90 yeast 2: -25.1; HSF1 activator: 153.8*; CaV13 FRET inh: -3.6; PvdQ inh: 3.1; N-glyco inh: 3.2

What do the screens show for `CC1CC2(CCCCC2)Nc2ccc3ccccc3c21` (centres undefined)?
T cruzi repl: -0.4; PfHsp90 yeast 2: -0.4; HSF1 activator: 57.7*; CaV13 FRET inh: -5.6; PvdQ inh: 17.8; N-glyco inh: 8.1

How did CCn1c(=O)c2cc(C(=O)NCCN(C)C)sc2c2ccccc21 do in these assays?
T cruzi repl: 22.2; PfHsp90 yeast 2: -19.1; HSF1 activator: -6.5; CaV13 FRET inh: -17.4; PvdQ inh: 1.2; N-glyco inh: 16.4

What do the screens show for `COc1cccc(C(=O)Nc2ccc(-c3nc4ccccc4o3)c(O)c2)c1`?
T cruzi repl: 18.7; PfHsp90 yeast 2: 12.0; HSF1 activator: 9.6; PvdQ inh: 7.4; N-glyco inh: 1.9

Results for O=C1NC[C@@H](CCCCN2C[C@H](Cc3ccc(O)cc3)N(CC3CCCCC3)C(=O)C2=O)N(CCc2ccccc2)C1=O ?
CaV13 FRET inh: -9.6
